Test results as given in ChEMBL document CHEMBL1155099, “Natural products in parallel synthesis: triazole libraries of nonactic acid” (2008).
Active and inactive are the calls of the source.

What was measured:
Format in all cases: functional, organism-based
Candida albicans = test: Antifungal activity against Candida albicans at 1 mM by almar blue dye reduction assay
Outline: (§1)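 Single-point primary screen at 1 mM using Alamar Blue dye reduction as the growth read-out.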

Escherichia coli = test: Antibacterial activity against Escherichia coli at 1 mM by almar blue dye reduction assay; outline: as §1
Cryptococcus neoformans = test: Antifungal activity against Cryptococcus neoformans at 1 mM by almar blue dye reduction assay; outline: as §1
Bacillus subtilis = test: Antibacterial activity against Bacillus subtilis at 1 mM by almar blue dye reduction assay; outline: as §1
Bacillus anthracis = test: Antibacterial activity against Bacillus anthracis at 1mM by almar blue dye reduction assay
Staphylococcus aureus = test: Antibacterial activity against Staphylococcus aureus at 1 mM by almar blue dye reduction assay; outline: as §1
Bacillus cereus = test: Antibacterial activity against Bacillus cereus at 1 mM by almar blue dye reduction assay; outline: as §1
Pseudomonas aeruginosa = test: Antibacterial activity against Pseudomonas aeruginosa at 1 mM by almar blue dye reduction assay; outline: as §1
Saccharomyces cerevisiae = test: Antifungal activity against Saccharomyces cerevisiae at 1 mM by almar blue dye reduction assay; outline: as §1

Measured: Activity

C[C@H](C[C@@H]1CC[C@H]([C@@H](C)C(=O)N2CCCC2)O1)n1cc(C#CCN(C)CCc2ccccc2)nn1
inactive: all assays above

COCCNCC#Cc1cn([C@H](C)C[C@@H]2CC[C@H]([C@@H](C)C(=O)N(C)Cc3ccccc3)O2)nn1
inactive: all assays above

Cc1cccc(NC(=O)NCC#Cc2cn([C@H](C)CC3CCC([C@@H](C)C(=O)N(C)Cc4ccccc4)O3)nn2)c1 (single isomer, unassigned)
inactive: all assays above

C[C@H](CC1CCC([C@@H](C)C(=O)N2CCCC2)O1)n1cc(C#CCOC(=O)OCc2ccccc2)nn1 (single isomer, unassigned)
inactive: all assays above

C[C@H](CC1CCC([C@@H](C)C(=O)N2CCN(CC3CCCO3)CC2)O1)n1cc(C#CCCCC#N)nn1 (single isomer, unassigned)
inactive: all assays above

C[C@H](C[C@@H]1CC[C@H]([C@@H](C)C(=O)N(C)Cc2ccccc2)O1)n1cc(C#Cc2ccccc2[N+](=O)[O-])nn1
inactive: all assays above

C[C@H](C[C@@H]1CC[C@H]([C@@H](C)C(=O)N2CCCC2)O1)n1cc(C#Cc2cccc3ccccc23)nn1
inactive: all assays above

COCCNCC#Cc1cn([C@H](C)C[C@@H]2CC[C@H]([C@@H](C)C(=O)N3CCN(CC4CCCO4)CC3)O2)nn1 (some centres not stated)
inactive: all assays above

CC(C)NC(=O)[C@H](C)[C@H]1CC[C@@H](C[C@@H](C)n2cc(C#CCc3ccccc3)nn2)O1
inactive: all assays above

CC(C)NC(=O)[C@H](C)[C@H]1CC[C@@H](C[C@@H](C)n2cc(C#CCC3CCCC3)nn2)O1
inactive: all assays above

C[C@H](C[C@@H]1CC[C@H]([C@@H](C)C(=O)N2CCN(CC3CCCO3)CC2)O1)n1cc(C#Cc2ccccc2)nn1 (some centres not stated)
inactive: all assays above

C[C@H](CC1CCC([C@@H](C)C(=O)N2CCN(CC3CCCO3)CC2)O1)n1cc(C#CCOC(=O)OCc2ccccc2)nn1 (single isomer, unassigned)
inactive: all assays above

CCC(=O)OCC#Cc1cn([C@H](C)CC2CCC([C@@H](C)C(=O)NC(C)C)O2)nn1 (single isomer, unassigned)
inactive: all assays above

Cc1cccc(NC(=O)OCC#Cc2cn([C@H](C)CC3CCC([C@@H](C)C(=O)NC(C)C)O3)nn2)c1 (single isomer, unassigned)
inactive: all assays above

C[C@H](C[C@@H]1CC[C@H]([C@@H](C)C(=O)N2CCN(CC3CCCO3)CC2)O1)n1cc(C#Cc2ccccc2[N+](=O)[O-])nn1 (some centres not stated)
inactive: all assays above

CCCCCC#Cc1cn([C@H](C)C[C@@H]2CC[C@H]([C@@H](C)C(=O)N3CCN(CC4CCCO4)CC3)O2)nn1 (some centres not stated)
inactive: all assays above

CCN(CC)C(=O)[C@H](C)[C@H]1CC[C@@H](C[C@@H](C)n2cc(C#CCOc3ccccc3)nn2)O1
inactive: all assays above

COCC#Cc1cn([C@H](C)C[C@@H]2CC[C@H]([C@@H](C)C(=O)N3CCN(CC4CCCO4)CC3)O2)nn1 (some centres not stated)
inactive: all assays above
